In brackets after ≈: the same amount, converted by molar mass.
Assays:
[1] = test system: B16; assay: Cytotoxicity against mouse B16 cells after 72 hrs by MTT assay; assay type: functional, cell-based; details: B16, 72 h
Summary of the method: (§1)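 Murine B16 melanoma and L1210 lymphoma cells in culture were exposed to compound continuously for 72 h. Viability was read by MTT assay, and IC₅₀ was derived from growth inhibition.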

[2] = test system: L1210; assay: Cytotoxicity against mouse L1210 cells after 72 hrs by MTT assay; assay type: functional, cell-based; details: L1210, 72 h; summary of the method: as §1
[3] = test system: SK-MEL-5; assay: Growth inhibition of human SK-MEL-5 cells; assay type: functional
[4] = test system: RXF 393; assay: Growth inhibition of human RXF393 cells; assay type: functional
[5] = test system: NCI-H322M; assay: Growth inhibition of human NCI-H322M cells; assay type: functional
[6] = test system: CAKI-1; assay: Growth inhibition of human Caki1 cells; assay type: functional
[7] = test system: MDA-MB-435; assay: Cytotoxicity against human MDA-MB-435 cells after 48 hrs by SRB assay; assay type: functional, cell-based; details: MDA-MB-435, 48 h
[8] = test system: MOLT-4; assay: Growth inhibition of human MOLT4 cells; assay type: functional
[9] = test system: Malme-3M; assay: Growth inhibition of human MALME-3M cells; assay type: functional
[10] = test system: SF-539; assay: Growth inhibition of human SF539 cells; assay type: functional
[11] = test system: U-251; assay: Growth inhibition of human U251 cells; assay type: functional
[12] = test system: BT-549; assay: Growth inhibition of human BT549 cells; assay type: functional
[13] = test system: SF-295; assay: Growth inhibition of human SF295 cells; assay type: functional
[14] = test system: NCI-H23; assay: Growth inhibition of human NCI-H23 cells; assay type: functional
[15] = test system: A10; assay: Induction of interphase microtubule depolymerization in rat A10 cells; assay type: functional, cell-based
[16] = Aqueous solubility of the compound; assay type: physicochemical
Summary of the method: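 Maximum aqueous solubility was measured with a modified filter-plate solubility protocol.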

[17] = test system: SK-OV-3; assay: Growth inhibition of human SKOV3 cells; assay type: functional
[18] = test system: HL-60(TB); assay: Growth inhibition of human HL-60(TB) cells; assay type: functional
[19] = test system: UACC-257; assay: Growth inhibition of human UACC257 cells; assay type: functional
[20] = test system: SNB-19; assay: Growth inhibition of human SNB19 cells; assay type: functional
[21] = test system: MDA-MB-231; assay: Growth inhibition of human MDA-MB-231 cells; assay type: functional
[22] = test system: LOX IMVI; assay: Growth inhibition of human LOXIMVI cells; assay type: functional
[23] = test system: NCI-H522; assay: Growth inhibition of human NCI-H522 cells; assay type: functional
[24] = test system: T47D; assay: Growth inhibition of human T47D cells; assay type: functional; details: read-out: pTGI
[25] = test system: HCT-116; assay: Growth inhibition of human HCT116 cells; assay type: functional
[26] = test system: MDA-MB-435; assay: Ratio of EC50 for interphase microtubule depolymerization in rat A10 cells to IC50 for cytotoxicity against human MDA-MB-435 cells; assay type: functional

COc1cc([C@@H]2C(C)=NN(C(C)=O)[C@H]2c2ccccc2)cc(OC)c1OC (relative stereo)
IC50 [1]: > 100 µM
IC50 [2]: 47 µM

COc1cc([C@@H]2C(C)=NN(C(C)=O)[C@H]2c2ccc(C)cc2)cc(OC)c1OC (relative stereo)
IC50 [1]: 45.5 µM
IC50 [2]: 6 µM

COc1cc([C@@H]2C(C)=NN(C(C)=O)[C@H]2c2ccc(Cl)cc2)cc(OC)c1OC (relative stereo)
IC50 [1]: > 100 µM
IC50 [2]: > 100 µM

COc1cc([C@@H]2C(C)=NN(C(C)=O)[C@H]2c2ccc(Br)cc2)cc(OC)c1OC (relative stereo)
IC50 [1]: > 100 µM
IC50 [2]: 33 µM

COc1cc([C@@H]2C(C)=NN(C(C)=O)[C@H]2c2ccc([N+](=O)[O-])cc2)cc(OC)c1OC (relative stereo)
IC50 [1]: > 100 µM
IC50 [2]: > 100 µM

COc1ccc([C@H]2[C@H](c3cc(OC)c(OC)c(OC)c3)C(C)=NN2C(C)=O)cc1 (relative stereo)
IC50 [1]: 95 µM
IC50 [2]: 8.4 µM

COc1cc([C@@H]2C(C)=NN(C(C)=O)[C@H]2c2cccc([N+](=O)[O-])c2)cc(OC)c1OC (relative stereo)
IC50 [1]: > 100 µM
IC50 [2]: > 100 µM

COc1cc([C@@H]2C(C)=NN(C(C)=O)[C@H]2c2ccc(Cl)c(Cl)c2)cc(OC)c1OC (relative stereo)
IC50 [1]: > 100 µM
IC50 [2]: 36 µM

COc1ccc([C@H]2[C@H](c3cc(OC)c(OC)c(OC)c3)C(C)=NN2C(C)=O)cc1OC (relative stereo)
IC50 [1]: > 100 µM
IC50 [2]: 34 µM

COc1ccc([C@H]2[C@H](c3cc(OC)c(OC)c(OC)c3)C(C)=NN2C(C)=O)cc1O (relative stereo)
IC50 [1]: 6.8 µM
GI50 [3]: 1.17 µM
TGI ([3]; read-out: pTGI (converted)): 14.1 µM
GI50 [4]: 3.09 µM
TGI ([4]; read-out: pTGI): > 100 µM
GI50 [5]: 4.27 µM
TGI ([5]; read-out: pTGI (converted)): 51.3 µM
GI50 [6]: 5.37 µM
TGI ([6]; read-out: pTGI): > 100 µM
IC50 [7]: 0.9 µM
GI50 [8]: 5.75 µM
TGI ([8]; read-out: pTGI): > 100 µM
GI50 [9]: 0.891 µM
TGI ([9]; read-out: pTGI): > 100 µM
GI50 [10]: 0.741 µM
TGI ([10]; read-out: pTGI (converted)): 4.37 µM
GI50 [11]: 3.24 µM
TGI ([11]; read-out: pTGI): > 100 µM
GI50 [12]: 1.45 µM
TGI ([12]; read-out: pTGI): > 100 µM
GI50 [13]: 2.57 µM
TGI ([13]; read-out: pTGI): > 100 µM
GI50 [14]: 3.72 µM
TGI ([14]; read-out: pTGI): > 100 µM
EC50 [15]: 4.1 µM
solubility [16]: 372 µM (≈ 154 µg/mL)
GI50 [17]: 2.19 µM
TGI ([17]; read-out: pTGI (converted)): 9.55 µM
GI50 [18]: 1.78 µM
TGI ([18]; read-out: pTGI (converted)): 7.76 µM
IC50 [2]: 3.3 µM
GI50 [19]: > 100 µM
TGI ([19]; read-out: pTGI): > 100 µM
GI50 [20]: 4.37 µM
TGI ([20]; read-out: pTGI): > 100 µM
GI50 [21]: 4.07 µM
TGI ([21]; read-out: pTGI): > 100 µM
GI50 [22]: 2.24 µM
TGI ([22]; read-out: pTGI): > 100 µM
GI50 [23]: 0.372 µM
TGI ([23]; read-out: pTGI (converted)): 11.7 µM
TGI [24]: > 100 µM
GI50 [25]: 3.02 µM
TGI ([25]; read-out: pTGI (converted)): 34.7 µM
Ratio [26]: 4.5

COc1ccc([C@H]2[C@H](c3cc(OC)c(OC)c(OC)c3)C(C)=NN2C(C)=O)cc1[N+](=O)[O-] (relative stereo)
IC50 [1]: > 100 µM
IC50 [2]: 32.5 µM

COc1ccc(OC)c([C@H]2[C@H](c3cc(OC)c(OC)c(OC)c3)C(C)=NN2C(C)=O)c1 (relative stereo)
IC50 [1]: > 100 µM
IC50 [2]: > 100 µM

COc1cc([C@@H]2C(C)=NN(C(C)=O)[C@H]2c2cc(OC)c(OC)c(OC)c2)cc(OC)c1OC (relative stereo)
IC50 [1]: > 100 µM
IC50 [2]: > 100 µM

COc1ccc(/C=C\c2cc(OC)c(OC)c(OC)c2)cc1O [COMBRETASTATIN A4]
IC50 [1]: 0.002 µM
IC50 [2]: 0.003 µM
